# Data published in ChEMBL document CHEMBL1629656, “Oritavancin kills stationary-phase and biofilm Staphylococcus aureus cells in vitro” (Antimicrob Agents Chemother, 2009).
# Activity calls are given as the source filed them. The rule behind the calls is not given here.
# Assays:
# Staphylococcus aureus [1] = experiment: Antimicrobial activity against exponential-phase methicillin-sensitive Staphylococcus aureus ATCC 29213 grown on nutrient-depleted CAMHB medium assessed as membrane depolarization after 30 mins using DiSC3(5) dye based fluorescence spectrophotometry; format: functional, organism-based
# Staphylococcus aureus [2] = experiment: Antimicrobial activity against stationary-phase methicillin-sensitive Staphylococcus aureus ATCC 29213 grown on nutrient-depleted CAMHB medium assessed as membrane depolarization after 30 mins using DiSC3(5) dye based fluorescence spectrophotometry; format: functional, organism-based
# Staphylococcus aureus [3] = experiment: Bactericidal activity against methicillin-sensitive Staphylococcus aureus assessed as log reduction in bacterial load within 15 to 120 mins; format: functional
# Staphylococcus aureus [4] = experiment: Bactericidal activity against stationary-phase methicillin-sensitive Staphylococcus aureus ATCC 29213 grown on nutrient-depleted CAMHB medium assessed as log reduction in bacterial count at 0.5 ug/ml after 24 hrs by time kill analysis; format: functional
# Staphylococcus aureus [5] = experiment: Bactericidal activity against exponential-phase methicillin-sensitive Staphylococcus aureus ATCC 29213 grown on nutrient-depleted CAMHB medium at 0.5 ug/ml after 24 hrs by time kill analysis; format: functional, organism-based
# Staphylococcus aureus [6] = experiment: Bactericidal activity against exponential-phase methicillin-sensitive Staphylococcus aureus ATCC 29213 grown on nutrient-depleted CAMHB medium at 16 ug/ml after 24 hrs by time kill analysis; format: functional, organism-based
# Staphylococcus aureus [7] = experiment: Bactericidal activity against exponential-phase methicillin-sensitive Staphylococcus aureus ATCC 29213 grown on nutrient-depleted CAMHB medium at 4 ug/ml after 24 hrs by time kill analysis; format: functional, organism-based
# Staphylococcus aureus [8] = experiment: Bactericidal activity against stationary-phase methicillin-resistant Staphylococcus aureus ATCC 33591 grown on nutrient-depleted CAMHB medium after 24 hrs by time kill analysis; format: functional, organism-based
# Outline: (§1)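 Overnight stationary-phase cultures inoculated at ~10^7 CFU/ml into strain-matched spent CAMHB (pH 7.0, filter-sterilized). Oritavancin was kept at 0.002% polysorbate 80; daptomycin wells had 50 μg/ml CaCl2. Incubation at 37°C, 225 rpm. Samples were charcoal-quenched (25 mg/ml) before plating; points are means of duplicates. Bactericidal means ≥3-log drop at 24 h versus inoculum. ≥3 repeats.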
# Staphylococcus aureus [9] = experiment: Bactericidal activity against stationary-phase methicillin-resistant Staphylococcus aureus ATCC 33591 grown on nutrient-depleted CAMHB medium assessed as reduction in bacterial count at 0.5 ug/ml after 24 hrs by time kill analysis; format: functional; outline: as §1
# Staphylococcus aureus [10] = experiment: Antimicrobial activity against stationary-phase methicillin-sensitive Staphylococcus aureus ATCC 29213 grown on nutrient-depleted CAMHB medium assessed as membrane permeability after 30 mins by propidium iodide staining-based fluorescence spectrophotometry; format: functional, organism-based
# Staphylococcus aureus [11] = experiment: Antimicrobial activity against exponential-phase methicillin-sensitive Staphylococcus aureus ATCC 29213 grown on nutrient-depleted CAMHB medium assessed as membrane permeability after 30 mins by propidium iodide staining-based fluorescence spectrophotometry; format: functional, organism-based
# Staphylococcus aureus [12] = experiment: Bactericidal activity against exponential-phase methicillin-sensitive Staphylococcus aureus ATCC 29213 assessed as log reduction in bacterial count at 16 ug/ml within 15 mins by time kill analysis; format: functional
# Outline: (§2)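 Short (2-h) time-kill of ATCC 29213 at OD600 0.005 (~10^6 CFU/ml) in 10 mM HEPES-Cl pH 7.5 with 50 μg/ml CaCl2. Exponential cells had 5 mM glucose and stationary cells none. Oritavancin was tested without polysorbate 80; viable counts were taken by serial dilution plating. Three repeats; one shown.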
# Staphylococcus aureus [13] = experiment: Bactericidal activity against exponential-phase methicillin-sensitive Staphylococcus aureus ATCC 29213 assessed as log reduction in bacterial count at 4 ug/ml within 2 hrs by time kill analysis; format: functional
# Staphylococcus aureus [14] = experiment: Bactericidal activity against stationary-phase methicillin-sensitive Staphylococcus aureus ATCC 29213 assessed as log reduction in bacterial count at 4 ug/ml within 2 hrs by time kill analysis; format: functional
# Staphylococcus aureus [15] = experiment: Bactericidal activity against stationary-phase methicillin-sensitive Staphylococcus aureus ATCC 29213 assessed as log reduction in bacterial count at 16 ug/ml within 2 hrs by time kill analysis; format: functional; outline: as §2
# Staphylococcus aureus [16] = experiment: Inhibition of cell division in stationary-phase methicillin-resistant Staphylococcus aureus ATCC 43300 assessed as absence of appearance of septal midline at 1 ug/ml by transmission electron microscopy; format: functional, organism-based
# Outline: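 Stationary-phase MRSA ATCC 43300 (5 × 10^7 CFU/ml) exposed for 3 h in nutrient-depleted CAMHB. Cells were fixed in 2.5% glutaraldehyde, post-fixed in 2% osmium tetroxide and en bloc stained with uranyl acetate. Samples were ethanol-dehydrated, embedded in LR White, thin-sectioned, and stained with uranyl acetate/lead citrate. Septa were viewed by TEM at 100 kV.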
# Staphylococcus aureus [17] = experiment: Antimicrobial activity against methicillin-sensitive Staphylococcus aureus ATCC 29213 planktonic cells by broth microdilution method; format: functional
# Outline: (§3)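 Planktonic MIC read in the MBEC system against cells shed from 24-h peg biofilms (grown in tryptic soy broth, 37°C, 150 rpm), after 24-h exposure to serially diluted drug in CAMHB without polysorbate 80. Ranges come from ≥3 independent experiments.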
# Staphylococcus aureus [18] = experiment: Antimicrobial activity against methicillin-resistant Staphylococcus aureus ATCC 33591 planktonic cells by broth microdilution method; format: functional; outline: as §3
# Staphylococcus aureus [19] = experiment: Antimicrobial activity against vancomycin-resistant Staphylococcus aureus isolate VRS5 planktonic cells by broth microdilution method; format: functional; outline: as §3
# Staphylococcus aureus [20] = experiment: Antimicrobial activity against methicillin-sensitive Staphylococcus aureus ATCC 29213 assessed as inhibition of bacterial biofilm formation after 1 hr by serial dilution method; format: functional
# Staphylococcus aureus [21] = experiment: Antimicrobial activity against methicillin-sensitive Staphylococcus aureus ATCC 29213 assessed as inhibition of biofilm formation after 24 hrs by serial dilution method; format: functional
# Outline: (§4)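 24-h biofilms grown on MBEC peg lids from 10^7 CFU/ml inocula in tryptic soy broth at 37°C, 150 rpm. After a saline wash, pegs were exposed for 24 h to serially diluted drug in CAMHB with no polysorbate 80. Pegs were washed, sonicated 5 min into CAMHB recovery plates and incubated 24 h; MBEC is the lowest sterilizing concentration. Ranges come from ≥3 independent experiments.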
# Staphylococcus aureus [22] = experiment: Antimicrobial activity against methicillin-resistant Staphylococcus aureus ATCC 33591 assessed as inhibition of biofilm formation after 24 hrs by serial dilution method; format: functional; outline: as §4
# Staphylococcus aureus [23] = experiment: Bactericidal activity against stationary-phase vancomycin-resistant Staphylococcus aureus isolate VRS5 after 24 hrs by time kill analysis; format: functional, organism-based; outline: as §1
# Homo sapiens = experiment: fCmin in human at 200 […]; format: ADME, organism-based; settings: in vivo
# Staphylococcus aureus [24] = experiment: Antimicrobial activity against 4.6 X 10^6 CFU/peg methicillin-susceptible Staphylococcus aureus ATCC 29213 planktonic cells by broth microdilution method
# Staphylococcus aureus [25] = experiment: Antimicrobial activity against 4.6 X 10^6 CFU/peg methicillin-susceptible Staphylococcus aureus ATCC 29213 assessed as inhibition of biofilm formation after 24 hrs by serial dilution method
# Staphylococcus aureus [26] = experiment: Bactericidal activity against stationary-phase vancomycin-resistant Staphylococcus aureus isolate VRS5 grown on nutrient-depleted CAMHB medium assessed as log reduction in bacterial count at 4 ug/ml after 24 hrs by time kill analysis
structure (smiles),measurement,setting,value
CN[C@H](CC(C)C)C(=O)N[C@H]1C(=O)N[C@@H](CC(N)=O)C(=O)N[C@H]2C(=O)N[C@H]3C(=O)N[C@H](C(=O)N[C@H](C(=O)O)c4cc(O)cc(O)c4-c4cc3ccc4O)[C@H](O[C@H]3C[C@](C)(N)[C@@H](O)[C@H](C)O3)c3ccc(c(Cl)c3)Oc3cc2cc(c3O[C@@H]2O[C@H](CO)[C@@H](O)[C@H](O)[C@H]2O[C@H]2C[C@](C)(NCc3ccc(-c4ccc(Cl)cc4)cc3)[C@@H](O)[C@H](C)O2)Oc2ccc(cc2Cl)[C@H]1O [ORITAVANCIN],Activity,Staphylococcus aureus [1],Dose-dependent effect
same,Activity,Staphylococcus aureus [2],Dose-dependent effect
same,FC,Staphylococcus aureus [3],>=3
same,FC,Staphylococcus aureus [4],2.9
same,Activity,Staphylococcus aureus [5],Active
same,Activity,Staphylococcus aureus [6],Active
same,Activity,Staphylococcus aureus [7],Active
same,Activity,Staphylococcus aureus [8],Dose-dependent effect
same,fold change (FC),Staphylococcus aureus [9],0.4
same,Activity,Staphylococcus aureus [10],Dose-dependent effect
same,Activity,Staphylococcus aureus [11],Dose-dependent effect
same,FC,Staphylococcus aureus [12],3.2
same,FC,Staphylococcus aureus [13],2.9
same,FC,Staphylococcus aureus [14],0.9
same,FC,Staphylococcus aureus [15],1.5
same,inhibition,Staphylococcus aureus [16],Active
same,MIC,Staphylococcus aureus [17],2 µg/mL
same,MIC,Staphylococcus aureus [18],0.5 µg/mL
same,MIC,Staphylococcus aureus [19],2 µg/mL
same,MBEC,Staphylococcus aureus [20],4 µg/mL
same,MBEC,Staphylococcus aureus [21],2 µg/mL
same,MBEC,Staphylococcus aureus [22],0.5 µg/mL
same,Activity,Staphylococcus aureus [23],Dose-dependent effect
same,fCmin,Homo sapiens,0.5 µg/mL
same,MIC,Staphylococcus aureus [24],4 µg/mL
same,MBEC,Staphylococcus aureus [25],8 µg/mL
same,FC,Staphylococcus aureus [26],2.2
